For assay [1], the target named is GABA-A receptor; anion channel. Briefly: Binding affinity to rat benzodiazepine receptor. In kind it is protein-complex assay. In a few lines: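 Rat BZD receptor membranes incubated with 2 nM [3H]-flunitrazepam and test ligand for 90 min at 4 °C in 50 mM Tris–HCl pH 7.4 with 150 mM NaCl. Twelve-point curves made by 3-fold serial dilution from DMSO stocks, final DMSO ≤0.4%. Nonspecific binding taken with 2'-chlorodiazepam. Filtration through GF/B, ice-cold Tris washes, scintillation counting. Triplicates, at least three runs; Ki reported in nM.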

The target of assay [2] is GABA-A receptor; anion channel (Rattus norvegicus) (UniProt O09028+P15431+P18506+P18508+P19969+P20236+P23574+P23576+P28471+P28473+P30191+P62813+P63079+P63138+Q91ZM7+Q9ES14). Briefly: Ratio between Ki value (acid) / Ki value (ester) was determined. It counts as protein-complex assay. In a few lines: (§1)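 Ki of the acid divided by Ki of the matching ester. Both Ki values come from [3H]-flunitrazepam displacement at rat BZD receptor membranes (2 nM radioligand, 90 min, 4 °C, Tris–HCl pH 7.4 with NaCl), with triplicate 12-point curves.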

Assay [3] has as its system Rattus norvegicus. The experiment in a line: Loss of righting reflex recovery time (initial) in rat was determined when treated with a dose of 30 mg/Kg. In kind it is functional, organism-based. In a few lines:
(§2)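 Rats given an iv bolus in 50% PEG/25% EtOH/25% saline. Scored for time to LRR onset, initial recovery (rights itself three consecutive times) and total recovery (walks without ataxia and pulls up three times when hung from a horizontal wire), in min.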

In assay [4] the test system is Rattus norvegicus. Briefly: Loss of righting reflex recovery time (total) in rat was determined when treated with a dose of 30 mg/Kg. It counts as functional, organism-based. An outline of the steps: as §2
A short description of assay [5]: Ratio between Ki (acid) / Ki (ester) was determined. In a few lines: as §1

As for `COC(=O)CC[C@@H]1N=C(c2ccccc2F)c2cc([N+](=O)[O-])ccc2NC1=O`, the Ki in assay [1] came to 7 nM.

In assay [1], `COC(=O)CCNC1N=C(c2ccccc2Cl)c2cc(Cl)ccc2NC1=O` (centres undefined) gave an inhibition constant Ki of 17 nM. For the same compound, the Ratio in assay [2] came to 17.

For `COC(=O)CCC[C@@H]1N=C(c2ccccc2F)c2cc(Cl)ccc2NC1=O`, in assay [1], the Ki amounted to 3 nM. In addition, the Ratio in assay [2] was 186.

In assay [1], `COC(=O)CCN[C@H]1N=C(c2ccccc2Cl)c2cc(Cl)ccc2NC1=O` came in with a Ki of 3 nM. The Ratio in assay [2] was 130.

As for `O=C(CC[C@@H]1N=C(c2ccccc2F)c2ccccc2NC1=O)OCc1ccccc1`, the affinity in assay [1], expressed as Ki, was 163 nM.

The compound `O=C(CC[C@@H]1N=C(c2ccccc2F)c2cc(Cl)ccc2NC1=O)OCc1ccncc1` yielded a Ki in assay [1] of 34 nM. In addition, in assay [2], the Ratio was 124.

Compound `O=C(C[C@@H]1N=C(c2ccccc2)c2cc(Cl)ccc2NC1=O)OCc1ccccc1` displayed a Ki in assay [1] of 1450 nM. Besides, the Recovery time in the assay with Rattus norvegicus [3] was determined as 4 min; with Rattus norvegicus [4], 14 min.

As for `COC(=O)C[C@@H]1N=C(c2ccccc2F)c2cc(Cl)ccc2NC1=O`, in assay [1], the affinity corresponds to a Ki of 81 nM. In addition, the Ratio in assay [5] is 165.

`COC(=O)CC[C@@H]1N=C(c2ccccc2F)c2ccccc2NC1=O` had a Ki in assay [1] of 92 nM.

With `COC(=O)CCN[C@@H]1N=C(c2ccccc2Cl)c2cc(Cl)ccc2NC1=O`, affinity in assay [1] was put at a Ki of 189 nM. Also, the Ratio in assay [2] turned out to be 1.

Consider `Cc1ncc2n1-c1ccc(Cl)cc1C(c1ccccc1F)=NC2` [MIDAZOLAM], for which the Ki in assay [1] was found to be 2 nM. For the same compound, the Recovery time in the assay on Rattus norvegicus [3] was 23 min; in the assay on Rattus norvegicus [4], 121 min.

`O=C(C[C@@H]1N=C(c2ccccc2F)c2cc(Cl)ccc2NC1=O)OCc1ccccc1`: affinity in assay [1] was put at a Ki of 176 nM. Besides, the Recovery time in the assay on Rattus norvegicus [3] amounted to 13 min; in the assay with Rattus norvegicus [4], 17 min. Besides, the Ratio in assay [2] is 76.

Compound `CCOC(=O)C[C@@H]1N=C(c2ccccc2F)c2cc(Cl)ccc2NC1=O` gave a Ki in assay [1] of 45 nM. The Ratio in assay [2] is 297.

The compound `CCCCOC(=O)CC[C@@H]1N=C(c2ccccc2F)c2cc(Cl)ccc2NC1=O` returned a Ki in assay [1] of 242 nM. Besides, the Recovery time was 15 min with Rattus norvegicus [3] and 25 min with Rattus norvegicus [4]. In addition, in assay [2], the Ratio was 17.

As for `O=C(CC[C@@H]1N=C(c2ccccc2F)c2cc(Cl)ccc2NC1=O)OCc1ccccc1`, affinity in assay [1] was put at a Ki of 29 nM. Moreover, the Recovery time in the assay with Rattus norvegicus [3] came to 8 min; with Rattus norvegicus [4], 19 min. For the same compound, the Ratio in assay [2] was 143.

On to `COC(=O)CC[C@@H]1N=C(c2ccccc2F)c2cc(Br)ccc2NC1=O`, for which the inhibition constant Ki in assay [1] came to 3 nM. The Recovery time stood at 22 min in the assay with Rattus norvegicus [3] and 30 min in the assay with Rattus norvegicus [4]. The Ratio in assay [2] stood at 431.

The compound `COC(=O)CN[C@H]1N=C(c2ccccc2Cl)c2cc(Cl)ccc2NC1=O` registered an inhibition constant (Ki) in assay [1] of 23 nM. Also, the Ratio in assay [2] is 172.

In assay [1], `O=C(C[C@@H]1N=C(c2ccccc2F)c2cc(Cl)ccc2NC1=O)OCc1ccncc1` came in with a Ki of 289 nM.

For the compound `CC(C)OC(=O)CC[C@@H]1N=C(c2ccccc2F)c2cc(Cl)ccc2NC1=O`, the Ki in assay [1] worked out at 39 nM. In addition, in assay [2], the Ratio is 108.

As for `COC(=O)CC[C@@H]1N=C(c2ccccc2F)c2cc(Cl)ccc2NC1=O`, the Ki in assay [1] came to 7 nM. The Recovery time in the assay on Rattus norvegicus [3] came to 9 min; with Rattus norvegicus [4], 24 min. For the same compound, the Ratio in assay [2] came to 984.

For the compound `CN1C(=O)CN=C(c2ccccc2)c2cc(Cl)ccc21`, the Recovery time with Rattus norvegicus [3] came to 5 min; with Rattus norvegicus [4] it was 82 min.

In assay [1], `COC(=O)CN[C@@H]1N=C(c2ccccc2Cl)c2cc(Cl)ccc2NC1=O` showed a Ki of 480 nM. In addition, the Ratio in assay [2] stood at 9.

Consider `O=C(C[C@H]1N=C(c2ccccc2)c2cc(Cl)ccc2NC1=O)OCc1ccccc1`, for which the Ki in assay [1] is 100000 nM.

`COC(=O)CNC1N=C(c2ccccc2Cl)c2cc(Cl)ccc2NC1=O` (centres undefined) gave a Ki in assay [1] of 53 nM. For the same compound, in assay [2], the Ratio came to 35.

Regarding `COC(=O)CC[C@@H]1N=C(c2ccccc2)c2cc([N+](=O)[O-])ccc2NC1=O`, the Ki in assay [1] was 118 nM. Moreover, the Recovery time in the assay with Rattus norvegicus [3] was 2 min; with Rattus norvegicus [4], 14 min. In addition, in assay [2], the Ratio came to 95.

For `O=C(CC[C@@H]1N=C(c2ccccc2)c2cc([N+](=O)[O-])ccc2NC1=O)OCc1ccccc1`, the Ki in assay [1] was found to be 124 nM. The Recovery time in the assay with Rattus norvegicus [3] worked out at 2 min; in the assay with Rattus norvegicus [4] it was 3 min. Also, in assay [2], the Ratio turned out to be 91.

The compound `O=C(CC[C@@H]1N=C(c2ccccc2)c2cc(Cl)ccc2NC1=O)OCc1ccccc1` showed an inhibition constant (Ki) in assay [1] of 200 nM. Moreover, the Recovery time in the assay with Rattus norvegicus [3] was determined as 15 min; in the assay with Rattus norvegicus [4], 22 min.

The compound `COC(=O)CC[C@H]1N=C(c2ccccc2F)c2cc(Cl)ccc2NC1=O` gave a Ki in assay [1] of 741 nM. In addition, the Recovery time in the assay on Rattus norvegicus [3] was found to be 2 min; in the assay with Rattus norvegicus [4] it was 4 min.
